These results are taken from ChEMBL document CHEMBL1811823, “Quinazolinone linked pyrrolo[2,1-c][1,4]benzodiazepine (PBD) conjugates: Design, synthesis and biological evaluation as potential anticancer agents” (2010).

One test concerns KB. The experiment in a line: Growth inhibition of human KB cells after 48 hrs by SRB assay. Type of test: functional. In outline:
(§1)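 Cells grown in RPMI 1640 with 10% FBS and 2 mM L-glutamine, plated at densities set by doubling time, pre-incubated 24 h at 37 °C/5% CO2. Drug tested at 0.1, 1, 10 and 100 µM in triplicate wells for 48 h continuous exposure. Cells fixed with cold TCA (final 10%) 60 min at 4 °C, stained with 0.4% SRB, dye eluted in 10 mM Tris. Absorbance read at 540 nm (690 nm reference); percent growth calculated relative to control wells.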
Background: The SRB assay estimates cell density from bound dye.

The nature of test [1]: Growth inhibition of human Gurav cells after 48 hrs by SRB assay. Type of test: functional. In outline: as §1
The next test deals with A2780. Briefly: Growth inhibition of human A2780 cells after 48 hrs by SRB assay. In kind it is functional. The conditions noted are these: A2780, 48 h. In short, it runs like this: as §1
The test system of a further test is COLO 205. Briefly: Growth inhibition of human COLO205 cells after 48 hrs by SRB assay. Type of test: functional. The conditions noted are these: COLO 205, 48 h. In short, it runs like this: as §1
The test system of a further test is ZR-75-1. Briefly: Growth inhibition of human ZR-75-1 cells after 48 hrs by SRB assay. Type of test: functional. To be noted: ZR-75-1, 48 h. In short, it runs like this:
(§2)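 SRB assay with 48 h continuous exposure. Cells were grown in RPMI 1640 with 10% FBS and 2 mM L-glutamine and preincubated 24 h at 37 °C, 5% CO2. Compounds were tested at four concentrations (0.1, 1, 10, 100) in triplicate wells. Cells were fixed with cold TCA (10% final) for 60 min at 4 °C, stained 20 min with 0.4% SRB in 1% acetic acid, and the dye eluted with 10 mM Tris. A540 was read against a 690 nm reference. Percent growth is relative to control wells on each plate.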

The next test has as its system PC-3. Briefly: Growth inhibition of human PC3 cells after 48 hrs by SRB assay. Type of test: functional. The conditions noted are these: PC-3, 48 h. In outline: as §1
The test system of another test is MCF7. Briefly: Growth inhibition of human MCF7 cells after 48 hrs by SRB assay. In kind it is functional. The conditions noted are these: MCF7, 48 h. In short, it runs like this:
as §1

For another test, the system named is Nucleic Acid. Briefly: Binding affinity to calf thymus DNA assessed as change in melting temperature at 20 uM at pH 7 incubated for 18 hrs at 37 degC by thermal denaturation assay. The conditions noted are these: Bos taurus. Type of test: nucleic-acid assay. In short, it runs like this: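 CT-DNA (100 µM in phosphate) with 20 µM ligand, 1:5 [PBD]/[DNA], in 10 mM sodium phosphate/1 mM Na2EDTA buffer pH 7.00. Ligand added from methanol solution; incubated at 37 °C for 0 or 18 h. A260 monitored while heating 1 °C/min over 40–90 °C. Tm taken from d(A260)/dT maxima; ΔTm = Tm(DNA+PBD) − Tm(DNA alone). Values are means of at least three determinations, corrected for methanol cosolvent.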

In the next test the test system is HOP-62. Briefly: Growth inhibition of human HOP62 cells after 48 hrs by SRB assay. Type of test: functional. The conditions noted are these: HOP-62, 48 h. In short, it runs like this: as §1
The next test relates to A549. The experiment in a line: Growth inhibition of human A549 cells after 48 hrs by SRB assay. Type of test: functional. To be noted: A549, 48 h. In short, it runs like this: as §1
Test [2] is described as follows: Growth inhibition of human DWD cells after 48 hrs by SRB assay. In kind it is functional. In short, it runs like this:
as §1

A further test deals with SiHa. Briefly: Growth inhibition of human SiHa cells after 48 hrs by SRB assay. Type of test: functional. In outline: as §2

Regarding `COc1cc2c(cc1OCCCCCOc1ccc(-n3c(/C=C/c4ccccc4)nc4ccccc4c3=O)cc1)N=C[C@@H]1CCCN1C2=O`, the GI50 worked out at 2150 nM with KB; 1820 nM in test [1]; 150 nM in the test with A2780; 2000 nM in the test with COLO 205; 150 nM with ZR-75-1; 1830 nM in the test on PC-3. Also, the GI50 was found to be 2500 nM in the test with MCF7; 2310 nM in the test with HOP-62; 26200 nM in the test with A549; 170 nM in test [2]; 2080 nM with SiHa. Also, in the test with Nucleic Acid, the ΔTm was 2 °C.

Regarding `COc1cc2c(cc1O)N=C[C@@H]1CCCN1C2=O`, the GI50 in the test with KB was determined as 170 nM; in [1], 160 nM; in the test on A2780, 140 nM; in the test on COLO 205 it was 110 nM; in the test with PC-3, 200 nM; in the test on MCF7, 170 nM. The GI50 with HOP-62 worked out at 150 nM; in the test with A549 it was 160 nM; in the test with SiHa, 170 nM. Further, the shift in melting temperature (ΔTm) in the test with Nucleic Acid was determined as 0.7 °C.

Take `COc1ccc(-n2c(C)nc3ccc(OCCCCCOc4cc5c(cc4OC)C(=O)N4CCC[C@H]4C=N5)cc3c2=O)cc1`: the GI50 is 160 nM with KB; less than 100 nM in [1]; 140 nM with A2780; 140 nM with COLO 205; 150 nM in the test with ZR-75-1; 170 nM in the test with PC-3. Moreover, the GI50 in the test on MCF7 was less than 100 nM; in the test on HOP-62 it was 180 nM; in the test with A549 it was 140 nM; in test [2], 130 nM; in the test on SiHa it was 180 nM. For the same molecule, the ΔTm with Nucleic Acid was determined as 2.2 °C.

Consider `COc1cccc2c1C(=O)c1c(O)c3c(c(O)c1C2=O)C[C@@](O)(C(=O)CO)C[C@@H]3O[C@H]1C[C@H](N)[C@H](O)[C@H](C)O1` [DOXORUBICIN], for which the GI50 came to 170 nM in the test with KB; 170 nM in test [1]; 160 nM with A2780; 140 nM with COLO 205; 170 nM in the test on MCF7; 140 nM in the test on HOP-62. For the same molecule, the GI50 in [2] turned out to be 100 nM; in the test on SiHa it was 170 nM.

As for `COc1cc2c(cc1OCCCCOc1ccc(-n3c(/C=C/c4ccccc4)nc4ccccc4c3=O)cc1)N=C[C@@H]1CCCN1C2=O`, the GI50 in the test with KB is 2070 nM; in test [1], 1930 nM; in the test with A2780, 160 nM; in the test on COLO 205 it was 2230 nM; in the test on ZR-75-1 it was 160 nM; in the test with PC-3, 1910 nM. In addition, the GI50 in the test with HOP-62 was determined as 2330 nM; with A549, 2390 nM; in test [2], 160 nM; in the test on SiHa, 2190 nM. Moreover, the ΔTm in the test with Nucleic Acid worked out at 2.3 °C.

For `COc1cc2c(cc1OCCCOc1ccc(-n3c(/C=C/c4ccccc4)nc4ccccc4c3=O)cc1)N=C[C@@H]1CCCN1C2=O`, the GI50 in the test on KB amounted to 1780 nM; in test [1] it was 1850 nM; in the test with A2780, 140 nM; in the test with COLO 205, 2120 nM; in the test with ZR-75-1, 160 nM; in the test with PC-3, 160 nM. Further, the GI50 stood at 2030 nM in the test on MCF7; 2150 nM with HOP-62; 1880 nM in the test on A549; 140 nM in test [2]; 2000 nM in the test on SiHa. For the same molecule, the ΔTm in the test on Nucleic Acid was found to be 2 °C.

For `COc1cc2c(cc1OCCCCOc1ccc3nc(C)n(-c4ccc(I)cc4C)c(=O)c3c1)N=C[C@@H]1CCCN1C2=O`, the concentration for 50% growth inhibition (GI50) in the test on KB was 150 nM; in test [1] it was 170 nM; in the test with A2780, 150 nM; with COLO 205, 170 nM; in the test on ZR-75-1, 160 nM; with PC-3 it was 170 nM. Moreover, the GI50 amounted to 120 nM in the test on MCF7; 170 nM in the test with HOP-62; 170 nM in the test with A549; 150 nM in [2]; 180 nM in the test with SiHa. For the same molecule, in the test with Nucleic Acid, the ΔTm was determined as 2 °C.

`COc1cc2c(cc1OCCCCCOc1ccc3nc(C)n(-c4ccc(I)cc4C)c(=O)c3c1)N=C[C@@H]1CCCN1C2=O`: the concentration for 50% growth inhibition (GI50) was found to be 150 nM with KB; 160 nM in test [1]; 140 nM in the test with A2780; 160 nM in the test with COLO 205; 160 nM in the test on ZR-75-1; 160 nM in the test on PC-3. Also, the GI50 was 110 nM with MCF7; 160 nM in the test with HOP-62; 160 nM in the test on A549; 130 nM in test [2]; 170 nM in the test on SiHa. Also, the ΔTm with Nucleic Acid worked out at 2.1 °C.

For the molecule `COc1cc2c(cc1OCCCOc1ccc(-n3c(C)nc4ccccc4c3=O)cc1)N=C[C@@H]1CCCN1C2=O`, the GI50 is 150 nM with KB; 130 nM in [1]; 100 nM in the test on A2780; 140 nM in the test with COLO 205; 150 nM with ZR-75-1; 130 nM in the test with PC-3. Further, the GI50 in the test with MCF7 is 1830 nM; in the test on HOP-62, 160 nM; in the test on A549, 1480 nM; in [2] it was 110 nM; in the test with SiHa, 160 nM. The ΔTm in the test with Nucleic Acid was 2 °C.

In the case of `COc1cc2c(cc1OCCCCOc1ccc3nc(C)n(-c4ccc(Cl)cc4Cl)c(=O)c3c1)N=C[C@@H]1CCCN1C2=O`, the 50% growth inhibitory concentration (GI50) turned out to be 160 nM in the test on KB; 170 nM in test [1]; 150 nM with A2780; 170 nM in the test with COLO 205; 170 nM in the test with ZR-75-1; 180 nM in the test on PC-3. Further, the GI50 with MCF7 amounted to 140 nM; in the test on HOP-62 it was 180 nM; in the test with A549 it was 180 nM; in test [2], 150 nM; in the test with SiHa, 180 nM. Moreover, the ΔTm in the test with Nucleic Acid worked out at 2.3 °C.

As to `COc1cc2c(cc1OCCCCCOc1ccc3nc(C)n(-c4ccc(F)cc4)c(=O)c3c1)N=C[C@@H]1CCCN1C2=O`, the GI50 in the test on KB was determined as 150 nM; in test [1], 130 nM; in the test with A2780, 140 nM; in the test on COLO 205, 150 nM; in the test on ZR-75-1, 160 nM; in the test with PC-3, 170 nM. Further, the GI50 with MCF7 came out at 150 nM; in the test on HOP-62, 180 nM; in the test with A549, 130 nM; in [2], 150 nM; in the test on SiHa, 190 nM. In addition, the ΔTm in the test with Nucleic Acid worked out at 2.2 °C.

For `COc1cc2c(cc1OCCCCOc1ccc(-n3c(C)nc4ccccc4c3=O)cc1)N=C[C@@H]1CCCN1C2=O`, the 50% growth inhibitory concentration (GI50) came out at 1980 nM with KB; 1950 nM in test [1]; 1650 nM in the test with A2780; 1810 nM in the test with COLO 205; 170 nM with ZR-75-1; 170 nM in the test on PC-3. For the same molecule, the GI50 is 2300 nM in the test on MCF7; 1950 nM with HOP-62; 1930 nM in the test on A549; 1600 nM in [2]; 1900 nM with SiHa. The ΔTm with Nucleic Acid was found to be 2.1 °C.

What is called GI50 is the concentration giving 50% growth inhibition. A word on the ΔTm: it is the shift of the melting midpoint relative to a reference.
